Assay outcomes as filed in PubChem BioAssay.
In the library only some 1.2% were active in any assay of this set; here they are far more common.
HKDC1 inh: blocks human hexokinase HKDC1 activity; Q2TB90; AID 493160; inhibition, % at 20 µM; actives 0.16% (n = 340,000); recombinant HKDC1, G6PDH/diaphorase resazurin coupled fluorescence;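 active = inhibition above about 35% when tested at 20 µM, limit read from the data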;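 also: plate controls were DMSO wells with enzyme for no effect and DMSO wells lacking enzyme for full effect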
Target sequence (Q2TB90 whole entry, looked up): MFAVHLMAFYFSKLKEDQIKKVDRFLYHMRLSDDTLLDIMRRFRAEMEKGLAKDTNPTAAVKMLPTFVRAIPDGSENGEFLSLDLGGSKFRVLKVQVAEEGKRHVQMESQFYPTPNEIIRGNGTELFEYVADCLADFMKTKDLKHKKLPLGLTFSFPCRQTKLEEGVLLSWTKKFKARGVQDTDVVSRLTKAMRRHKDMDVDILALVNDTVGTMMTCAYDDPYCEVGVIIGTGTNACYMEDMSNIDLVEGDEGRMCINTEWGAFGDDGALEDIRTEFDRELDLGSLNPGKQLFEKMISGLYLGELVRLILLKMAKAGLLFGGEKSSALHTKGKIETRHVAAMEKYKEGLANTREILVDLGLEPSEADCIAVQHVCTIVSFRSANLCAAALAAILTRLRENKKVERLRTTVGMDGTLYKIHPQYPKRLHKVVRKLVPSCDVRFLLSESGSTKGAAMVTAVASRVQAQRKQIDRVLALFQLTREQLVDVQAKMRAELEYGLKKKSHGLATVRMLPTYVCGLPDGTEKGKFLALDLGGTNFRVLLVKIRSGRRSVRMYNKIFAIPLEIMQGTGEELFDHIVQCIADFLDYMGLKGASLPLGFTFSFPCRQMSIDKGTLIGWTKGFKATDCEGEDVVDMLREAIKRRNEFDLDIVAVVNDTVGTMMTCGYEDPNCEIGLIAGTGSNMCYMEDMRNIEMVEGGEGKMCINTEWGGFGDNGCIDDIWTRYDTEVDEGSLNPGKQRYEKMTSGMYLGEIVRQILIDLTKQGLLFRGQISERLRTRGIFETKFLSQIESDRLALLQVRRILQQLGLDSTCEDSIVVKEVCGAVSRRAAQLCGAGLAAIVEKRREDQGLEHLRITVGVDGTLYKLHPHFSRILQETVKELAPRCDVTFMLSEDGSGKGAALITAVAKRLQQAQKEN
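Material: recombinant HKDC1 hexokinase; Amount: HKDC1 at 5 µg/mL; Medium: Tris pH 8.0 buffer with MgCl2, Tween-20, BSA, BME; Schedule: 90 min reaction incubation at room temperature, dark; Technique: coupled resazurin fluorescence, excitation 525 nm, emission 613 nm.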
Diaphorase inh: diaphorase inhibition or chemical oxidation counter-screen | diaphorase resazurin-to-resorufin fluorescence, NADH, 16 min; bacterial (C. kluyveri) enzyme, not human | inhibition, % at 20 µM | actives 0.69% (n = 190,000);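 active = primary screen inhibition at 20 µM above a set limit, cut at about 50% in these data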;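 also: plate controls were DMSO with full reaction for no effect and wells lacking NADH for full effect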
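Benchmarks: positive control wells lacking NADH, neutral wells with DMSO only. System: bacterial diaphorase enzyme (C. kluyveri). Input: 0.14 U/mL diaphorase, enzyme working solution. Detection: resorufin fluorescence, excitation 544 nm, emission 590 nm. Times: 16-min room-temperature incubation before reading.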
G6PDH CS: inhibits Leuconostoc G6PDH, flagging false hits in G6PDH-based assays; Purified L. mesenteroides G6PDH, diaphorase/resazurin coupled fluorescence, 45 min; inhibition, % at 5 µM; actives 0.12% (n = 200,000); in the data active = inhibition above about 50%
Tb hexokinase: T. brucei hexokinase 1 inhibition. recombinant TbHK1, G6PDH-coupled NADH A340. inhibition, % at 10 µM. actives 0.11% (n = 220,000). AID 1430;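 active = inhibition of 50% or more in the single-dose primary screen; inactive = inhibition below 50%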
PfGluPho inh: PfG6PD (Plasmodium falciparum) enzyme inhibition | PfGluPho enzyme, NADPH resazurin-diaphorase fluorescence | inhibition, % at 20 µM | actives 0.78% (n = 350,000);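 active = inhibition reaching at least a set limit at 20 µM in the primary screen, cut at about 59% in these data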;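 also: 0% = DMSO wells with substrate and 100% = DMSO wells lacking glucose-6-phosphate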
The depositor's hits bear a star; x = no result shown.

SMILES | HKDC1 inh | Diaphorase inh | G6PDH CS | Tb hexokinase | PfGluPho inh
S=c1nc2ccccc2c2nc(-c3ccccc3)[nH]n12 | -21 | 77* | 6 | -1 | 40
CCC1=NN2C(=N)/C(=C\c3ccc(SCc4ccco4)o3)C(=O)N=C2S1 | 14 | 56* | 1 | -1 | 21
Cc1ccc(-c2csc3ncn(CC(=O)O)c(=O)c23)cc1C | -3 | x | x | x | 5
Cc1ccc(-c2nnc3ccc(SCC(=O)N4CCc5ccccc54)nn23)cc1 | 3 | 17 | -50 | -5 | -9
O/N=C(/c1ccccc1)c1cc2cc(Br)cc(Br)c2o1 | 1 | x | x | x | -11
CCCC(=O)NC(c1ccco1)c1cc([N+](=O)[O-])c2cccnc2c1O (stereo not drawn) | 4 | 38 | 56* | -5 | 12
CCN(CC(=O)NCc1ccc(Cl)cc1)C(=O)c1cccc(S(=O)(=O)Nc2ccc(OC)cc2)c1 | 1 | x | x | x | -7
NC(=S)N/N=C/c1cccc(O)c1O | 12 | 60* | 66* | -14 | 6
O=C(c1ccc(S(=O)(=O)N2CCC(c3nc4ccccc4[nH]3)CC2)cc1)N1CCOCC1 | 3 | 64* | -2 | -1 | 19
C=COC(=O)CSc1nc(-c2cccs2)ccc1C#N | -6 | 35 | 10 | -2 | -11
COc1ccc(C(=O)NC(=S)NNC(=O)c2cnccn2)cc1OC | -26 | 74* | -3 | -13 | 11
O=C(Nc1nnc(S(=O)(=O)N2CCCCCC2)s1)c1ccccc1Br | 1 | x | x | x | 3
COc1cccc(OC)c1OCCCN1CCOCC1 | -10 | 53* | 8 | 3 | -2
CCOC(=O)c1sc(NC(=O)C2CCCO2)c(C(=O)OC)c1C (stereo not drawn) | x | x | x | 2 | x
Cn1c(C(=O)Nc2ccc3c(c2)OCCO3)cc2c(=O)n(C)c3ccccc3c21 | 10 | 54* | -6 | -26 | 54
CNC(=S)NNC(=O)c1sccc1OCc1ccc(Cl)cc1Cl | -8 | 6 | 0 | -4 | -2
O=c1[nH]c(=O)c2nc(-c3ccc(Cl)cc3)cnc2[nH]1 | -4 | 2 | -2 | -10 | -17
O=C(NC1CCCCC1)Oc1cccc2ccccc12 | 4 | 28 | 52* | -5 | 0
Cc1ccc([C@H]2C[C@@H](O)[C@H](n3cc(COC(=O)c4ccccc4)nn3)CN2C(=O)c2cccs2)cc1 | x | x | x | x | 9
OCCCNC(=S)Nc1ccc2nc(-c3ccccn3)c(-c3ccccn3)nc2c1 | 9 | 68* | 52* | -20 | 57
Cc1ccc(-n2c(=S)[nH]c3c(oc4ccccc43)c2=O)cc1 | 11 | 66* | 14 | -11 | 11
Cc1ccc(S(=O)(=O)N2[C@@H](c3ccc(Br)cc3)C(C(=O)O)=C[C@H]2C(C)(C)C)cc1 | 6 | x | x | x | -20
CC(=O)OCC1OC(c2ccccc2)C(OC(C)=O)C(OC(C)=O)C1OC(C)=O (stereo not drawn) | 14 | -7 | 19 | -7 | -16
COc1ccc(O)c(N)c1 | x | 62* | 42 | 2 | x
O=C(Cc1cnn(-c2ccccc2)c1)c1ccc(O)c(O)c1O | 1 | 69* | 18 | -22 | 22
SMILES | HKDC1 inh | Diaphorase inh | G6PDH CS | Tb hexokinase | PfGluPho inh
Cc1cc(N2C(=O)C=CC2=O)c([N+](=O)[O-])cc1C | -15 | 20 | 6 | 6 | 91*
Cc1cccc(N(C(=O)c2csnn2)C(C(=O)NC2CCCCC2)c2ccccn2)c1C (stereo not drawn) | 7 | x | x | x | -7
COc1cc(CN2CCN(Cc3ccc(C)cc3)C(CCO)C2)cc(OC)c1O (stereo not drawn) | 12 | 38 | 58* | -6 | 38
COc1ccc(-c2csc(NC(=S)NC(=O)c3cccs3)n2)cc1OC | 1 | 59* | -28 | 0 | 4
CC(=O)Nc1cccc(NC(=O)CSc2ccc(-c3ccco3)nn2)c1 | 10 | x | x | x | 15
COc1ccc(OC)c(-c2c3cc(O)c(=O)cc-3oc3cc(O)c(O)cc23)c1 | 34 | 88* | 32 | 23 | 37
Cc1ccsc1C(=O)OCC(=O)NC1CCCCC1C (stereo not drawn) | 2 | x | x | x | 12
COc1ccccc1NS(=O)(=O)c1cccc(C(=O)N2CCN(C(=O)c3ccco3)CC2)c1 | -1 | x | x | x | -12
Nc1cc(=O)[nH]c(SCC(=O)Nc2ccccc2Sc2ccc(Cl)cc2)n1 | 8 | 14 | 0 | 3 | 50
COCCN(C(=O)COC(=O)c1ccc(-c2ccccc2)cc1)c1c(N)n(Cc2ccccc2)c(=O)[nH]c1=O | -2 | x | x | x | -5
CCN(CC)C(=O)CSc1nc2c(sc(=S)n2-c2ccccc2)c(=O)n1Cc1ccco1 | 4 | 51* | -2 | -17 | 25
COc1ccc2[nH]c(=O)c(CN(Cc3nnnn3Cc3ccco3)C3CCCCC3)cc2c1 | 3 | 36 | 10 | -9 | 35
CCOC(=O)c1nc2sc(C)c(C)c2c(=O)[nH]1 | -4 | 6 | 5 | -20 | 22
C[C@@H]1CN[C@@H](CCO)/C1=C\c1ccccc1 | -4 | x | x | x | 9
CCOC(=O)CC(=O)CSc1nc2c(sc(=S)n2-c2ccc(OCC)cc2)c(=O)[nH]1 | 15 | 60* | -4 | -21 | -14
C/C(=N\NC(=O)C12CCC(C)(C(=O)O1)C2(C)C)c1ccccc1O (stereo not drawn) | -16 | x | x | -19 | -44
O=C(COc1ccccc1)NC(=S)Nc1cccc2c(O)cccc12 | x | x | x | x | 14
COc1ccc(CNc2ccc3cn[nH]c3c2)c(OC)c1OC | 7 | 57* | 28 | -8 | 40
Cc1ccc(N2CC(C(=O)Nc3cc(S(=O)(=O)N4CCCCC4)ccc3C)CC2=O)cc1 (stereo not drawn) | x | x | x | x | 5
CCOC(=O)c1c(C)sc2c1N(C(=O)CN1CCOCC1)c1cc(Cl)ccc1S2 | -16 | 57* | -4 | -5 | -46
CCCCCCCCCCCCCCCC[n+]1ccc(C(N)=O)cc1 | 17 | -60 | -9 | 64* | 8
O=C(CSc1n[nH]c(-c2cccnc2)n1)Nc1ccccc1 | -5 | 7 | 2 | 4 | 12
Nc1ccc(-n2nc3ccccc3n2)cc1 | -4 | x | x | x | 1
CSc1nnc(-c2ccccc2)c(-c2ccccc2)n1 | 0 | x | x | -20 | -16
Cc1[nH]c2ccccc2c1C(C[N+](=O)[O-])c1ccco1 (stereo not drawn) | 9 | 51* | 2 | 5 | 38
O=C(CSc1nnnn1-c1ccc(F)cc1)c1ccc(O)c(O)c1 | -6 | 50* | 14 | -5 | -26
CC1(C)N([O-])C2=C(c3ccccc3C2=O)[N+](=O)C1(C)C | 6 | 67* | 3 | -38 | 31
